Measurements gathered from unrelated publications.
Lines come from different studies, so protocols differ.
CDK4 with cyclin D3: Cyclin-dependent kinase 4, with cyclin D3 (CDK4, Homo sapiens, UniProt P11802)
CDK4: Cyclin-dependent kinase 4 (CDK4, Homo sapiens, UniProt P11802)
CDK4 with cyclin D1: Cyclin-dependent kinase 4, with cyclin D1 (CDK4, Homo sapiens, UniProt P11802)

Compound	target	test	conditions	measurement	result
Nc1ncnc2occ(-c3ccc(NC(=O)Nc4cc(C(F)(F)F)ccc4F)cc3)c12	CDK4 with cyclin D3	cell-free assay, inhibitor	20 µM	remaining signal	51%
F[C@@H]1CCN(c2nccc(-c3cnn4ncccc34)n2)C1	CDK4	binding	1 µM	remaining binding	100%
CCN(CC)CCNC(=O)c1c(C)[nH]c(/C=C2\C(=O)Nc3ccc(F)cc32)c1C	CDK4 with cyclin D1	cell-free assay	0.5 µM	remaining signal	81%
CC(=O)C1=C(C)N(c2cccc(C(F)(F)F)c2)C(=O)N[C@@H]1c1ccc(C#N)nc1	CDK4	cell-free assay, competition with immobilised ligand	1 µM	remaining binding	100%
O=C1Nc2ccc(Cl)cc2C1=Cc1cc(Cl)c(O)c(Cl)c1	CDK4 with cyclin D1	cell-free assay	0.5 µM	remaining signal	94.7%
CC(C)(C)c1nc2c(s1)c1nc(N)ncc1c1ccc(NS(=O)(=O)c3c(F)cccc3F)c(F)c12	CDK4 with cyclin D1	enzyme activity, inhibitor, radiometric	1 µM	remaining activity	88%
CSc1cccnc1N1CCN(Cc2nc3ccccc3[nH]2)CC1	CDK4 with cyclin D3	cell-free assay, competition with immobilised ligand	1 µM	remaining binding	82%
O=C(c1ccccc1F)[C@H]1Cc2c(cc([N+](=O)[O-])cc2[N+](=O)[O-])[C@H](O)[C@]12C(=O)Nc1ccccc12	CDK4	cell-free assay, inhibitor, TR-FRET	1 µM	inhibition	29.3%
N#CCCc1ccc2c(c1)-c1[nH]c3ccc([N+](=O)[O-])cc3c1CC(=O)N2	CDK4 with cyclin D3	cell-free assay	0.5 µM	remaining signal	25.9%
O=C(Nc1cnn(-c2csc(C(=O)NC3COC3)c2)c1)Nc1c(F)cccc1Cl	CDK4 with cyclin D1	enzyme activity, inhibitor	5 µM	remaining activity	90.3%
Cc1ccc(NC(=O)c2ccc(C)c(C(F)(F)F)c2)cc1C#Cc1nn(C2CCC(O)CC2)c2ncnc(N)c12 (stereo not shown)	CDK4 with cyclin D3	cell-free assay	10 µM	remaining signal	86%
Oc1cccc(-c2nc(N3CCOCC3)c3oc4ncccc4c3n2)c1	CDK4 with cyclin D3	cell-free assay	0.5 µM	remaining signal	92.5%
Cc1cnn2ncc(-c3ccnc(N(C)C)n3)c2c1	CDK4 with cyclin D3	binding	1 µM	remaining binding	83%
CO[C@@H](C)c1c(Nc2ccc([C@@H](N(C)C(=O)C3CCS(=O)(=O)CC3)C(F)(F)F)cc2)cnc2cc(Cl)nn12	CDK4 with cyclin D1	cell-free assay, competition with immobilised ligand	1 µM	remaining binding	100%
O=C(c1ccc(Br)cc1)[C@H]1Cc2c(cc([N+](=O)[O-])cc2[N+](=O)[O-])[C@H](O)[C@]12C(=O)Nc1ccccc12	CDK4	cell-free assay, inhibitor, TR-FRET	1 µM	inhibition	18.6%
O=C(O)c1cc(-c2ccc(C3CCNCC3)cc2)c2ccc(-c3ccc(C(F)(F)F)cc3)cc2c1	CDK4 with cyclin D1	cell-free assay, competition with immobilised ligand	1 µM	remaining binding	100%
O=C(Nc1cnn(-c2csc(C(=O)NC3COC3)c2)c1)Nc1ccccc1Cl	CDK4 with cyclin D1	enzyme activity, inhibitor	5 µM	remaining activity	92.2%
CC1CCCN1c1nccc(-c2cnn3ncccc23)n1 (stereo not shown)	CDK4	binding	1 µM	remaining binding	100%
CCCCN(CCCC)C(=O)CN1C[C@@H](c2cc(OC)c3c(c2)OCO3)[C@H](C(=O)O)[C@H]1CC(C)(C)CCC	CDK4 with cyclin D3	cell-free assay, competition with immobilised ligand	1 µM	remaining binding	92.7%
